Consider 100 compounds from ChEMBL document CHEMBL4513216, “Probing the Open Global Health Chemical Diversity Library for Multistage-Active Starting Points for Next-Generation Antimalarials” (ACS Infect Dis, 2020).

The data set in a line: Toxicity liver stage against HepG2, at 10uM. It counts as cell-based. More on the design: test concentration 10 uM, cell line HepG2-A16-CD81EGFP. To be noted: human, HepG2-A16-CD81EGFP cells; read-out: INHIBITION
In short, it runs like this:
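Uninfected HepG2-A16-CD81EGFP cells, 3 × 10^3 per well, 1536-well, plated on prespotted compound at 10 μM final, parasite-free screening media added to match infected plates; puromycin 10 μM positive, DMSO 0.5% negative; run in parallel with 48 h PbLuc assay at 37 °C, 5% CO2; viability by CellTiter-Glo luminescence, normalized to controls.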
`Cc1ccc(C(=O)NCCCN2CCOCC2)c(Cl)c1`: the cytotoxicity at 10 µM was -12.5%.
Consider `O=C(NCCN1CCOCC1)N1CCN(c2ccccc2)CC1`, for which the cytotoxicity at 10 µM turned out to be 8.84%.
For the compound `COC(=O)[C@H]1CN(C(C)=O)CCN1C(C)=O`, the cytotoxicity at 10 µM was -3.31%.
As for `CC(=O)NC[C@H]1COCc2nc3cc(S(C)(=O)=O)ccc3n21`, the cytotoxicity at 10 µM came to 0.722%.
On to `O=C(NCc1ccccc1)[C@@H]1Cc2[nH]cnc2CN1CC1CC1`, for which the cytotoxicity at 10 µM was found to be 3.17%.
Regarding `CN1CCN(C(=O)c2cc3sccc3n2Cc2ccccc2F)CC1`, the cytotoxicity at 10 µM turned out to be 1.94%.
Consider `O=C1CCC(c2ccc(Cl)cc2)=NN1CN1CCCCCC1`, for which the cytotoxicity at 10 µM was 35.7%.
`Cc1noc(C)c1CN1CC2(CCN(C(=O)c3ccc[nH]3)C2)CC1=O` (stereo not given): the cytotoxicity at 10 µM is 6.27%.
The result for `CN(Cc1cn2c(n1)CN(C(=O)c1cccnc1)CC2)Cc1ccco1` reads -2.19%.
The result for `CCC(=O)N1CCC2(COCc3c(C)nc(N(C)C)nc32)C1` (stereo not given) reads -31.5%; that for `Fc1cnc(N2CCC3(COCc4cnc(NCC5CC5)nc43)C2)nc1` (stereo not given), -4.43%; that for `O=C1CCC2(CCCN(c3ncc(F)cn3)CC2)N1CC1CC1` (stereo not given), -0.291%.
Take `O=c1[nH]cc(N2CCOCC2)c(=O)[nH]1`: the cytotoxicity at 10 µM is 6.36%.
As for `COCC(=O)N1CCCC(c2csc(NC(C)=O)n2)C1` (stereo not given), the figure is -17.2%.
On to `CN1CCNC(Cc2ccc(-c3cccs3)cc2)C1=O` (stereo not given), for which the cytotoxicity at 10 µM is -29.3%.
As for `CC(=O)N1CCC(c2ccnc(Nc3ccc(C)cn3)n2)C1` (stereo not given), the figure is -16.7%; as for `Cc1cc(CN2CCN(C(C)C(=O)NCc3cccs3)CC2)no1` (stereo not given), -0.335%; as for `Cc1cccc2nc(CN3CCC(N4CCN(C)C4=O)CC3)cn12`, -0.337%.
For the compound `Cc1nc2cc(=O)[nH]n2c(C)c1CNC(=O)C(C)(C)c1ccccc1`, the cytotoxicity at 10 µM was 1.1%.
The result for `Cc1ccc(CN(C(=O)NCC2CCCO2)C2CC2)o1` (stereo not given) reads -151%; that for `O=C(CCC(=O)N1CCOCC1c1ccccc1)c1cccs1` (stereo not given), -1.26%.
As for `Cc1ccccc1C(=O)NCCC(=O)NS(=O)(=O)c1cccnc1`, the figure is -11.6%.
The result for `CCc1n[nH]c(NC(=O)c2ccc(Cl)cn2)c1Br` reads -5.37%; that for `CCCN(Cc1ccccc1O)S(=O)(=O)N(C)CC`, 10.2%; that for `O=C(NCCOc1ccc(Cl)cn1)NCCc1ccccn1`, 7.95%.
Consider `Cc1nn(C)c(C)c1C1CCCN1CCCC#N` (stereo not given), for which the cytotoxicity at 10 µM is -0.699%.
The result for `COCCC(=O)N1CCC(Nc2ncc(Br)cn2)CC1` reads -2.46%.
As to `NC(=O)N1CCCC1COC(=O)c1ccc(F)cc1Br` (stereo not given), the cytotoxicity at 10 µM turned out to be 0.616%.
The result for `O=C(NCC(O)c1ccc(F)cc1F)c1ccccc1F` (stereo not given) reads 13.9%; that for `CC(=O)c1ccc(NC(=O)NC(C)c2ccc3c(c2)CC(=O)N3)cc1` (stereo not given), -8.03%.
As for `CCc1ncncc1C(=O)NCCNC(=O)c1ccc(C)c(F)c1`, the figure is 7.67%.
As for `O=C(C1CC1)N1CCN(C(=O)C2CC(=O)N(c3ccccc3Br)C2)CC1` (stereo not given), the figure is 12.8%; as for `Cc1cnc(NC(=O)N2CCC(N3CCCCC3=O)CC2)s1`, -0.772%; as for `Cc1csc(NC(=O)CN2CCc3nn(C)c(=O)cc3C2)n1`, -0.995%.
With `NC(=O)CSc1ccccc1NC(=O)CC1C=CCC1` (stereo not given), the cytotoxicity at 10 µM was -131%.
As to `CC(C)(C)CC(=O)Nc1ccccc1SCC(N)=O`, the cytotoxicity at 10 µM is -138%.
The result for `Cc1ccccc1OCCN1CCCC1CS(N)(=O)=O` (stereo not given) reads 18.3%; that for `COc1c(Br)cccc1CCNC(=O)c1ncoc1C`, 3.39%; that for `OCCCNC1CCc2cc3c(cc21)OCCO3` (stereo not given), -5.93%.
`Cc1nc(NC(=O)C2CCCN(C(=O)C3CC3)C2)sc1C` (stereo not given): the cytotoxicity at 10 µM is 3.71%.
`Cc1cc(C)cc(OCC(=O)N2CCCC2)c1`: the cytotoxicity at 10 µM stood at 5.04%.
Take `O=C(Nc1cc(-n2cccc2)ccc1F)N1CCCC1`: the cytotoxicity at 10 µM was -4.22%.
For the compound `CN(C)CCN(C)C(=O)Nc1cc(F)cc(N2CCCC2)c1`, the cytotoxicity at 10 µM is -2.22%.
As for `CC(=O)NS(=O)(=O)c1ccc2c(c1)N(C)CCC2`, the figure is -0.89%.
For the compound `c1csc(CNc2ccccc2Cn2cncn2)c1`, the cytotoxicity at 10 µM worked out at 11.5%.
As for `O=C(Cc1ccc(Cl)cc1)N1CCC(O)(C(F)(F)F)C1` (stereo not given), the figure is -12.3%; as for `O=C(NCCc1nnc2n1CCCCC2)N1CCC2(CCCC2)CC1`, -7.94%.
The result for `O=C(c1cn(-c2ccccc2Cl)nn1)N1CCCSCC1` reads -4.26%; that for `CC(C)Oc1ccc(CSc2nnc(CN3CCCC3=O)o2)cc1`, -1.71%; that for `CCNC(=O)N1CCCCC1CCNS(C)(=O)=O` (stereo not given), -7.71%.
In the case of `CCCN1CCN(Cc2nccn2CC)C(C)C1` (stereo not given), the cytotoxicity at 10 µM was determined as 8.14%.
The result for `Cn1nccc1-c1ncc(-c2cc(C(=O)O)n(CC3CC3)c2)cn1` reads 1.55%; that for `CN1CCN(Cc2cnn(-c3ccccc3Cl)c2)[C@H]2CS(=O)(=O)C[C@H]21`, 6.19%.
Regarding `Oc1ccccc1-c1cc(-c2nc(C3CC3)n[nH]2)[nH]n1`, the cytotoxicity at 10 µM worked out at 0.45%.
The result for `CCc1nnc(CNC(=O)CCC2CCCN(C)C2)s1` (stereo not given) reads -148%; that for `CCCc1cc(C(=O)N2Cc3ccccc3C2)[nH]n1`, 2.02%.
The result for `Cc1nc(C2CCNCC2)cc(N2CCOc3ccccc3C2)n1` reads -2.3%.
The result for `COc1cc(-c2nc3c([nH]2)CCCNC3=O)ccc1O` reads 16.9%.
For `CCn1c(CN2CCCC2)nnc1C1CCN(Cc2cc(C)no2)CC1`, the cytotoxicity at 10 µM stood at 3.6%.
As for `CCc1cc(N2CCC(F)(F)CC2)n2nc(C)c(C)c2n1`, the figure is -6.42%; as for `Cc1[nH]nc(CCC(=O)NCC2CCN(C3CCCCC3)C2)c1C` (stereo not given), -5.08%.
The result for `CCc1cnc(NCC(c2ccncc2)N2CCOCC2)nc1` (stereo not given) reads 8.71%; that for `O=c1cc(N2CCCCC2)cnn1CCCn1cccn1`, -48.9%.
As for `COc1cccc(CN2CCC(O)(c3ccc(C)cn3)CC2)c1OC`, the figure is -107%.
On to `CCCn1cc(NC(=O)c2cccc(CN3CC=CC3)c2)nn1`, for which the cytotoxicity at 10 µM was -147%.
As for `CNC(=O)c1cc(-n2ccnc2-c2cnc(N(C)C)nc2)ccc1OC`, the figure is -6.91%.
Regarding `CC(=O)N[C@@H](CC(C)C)C(=O)N1CCC(n2cc(CC(C)C)nn2)CC1`, the cytotoxicity at 10 µM was -10.8%.
As to `CCc1nc(N)nc(N2CCCC3(CCN(C)CC3)CC2)c1C`, the cytotoxicity at 10 µM was -179%.
On to `CCO[C@H]1COC[C@@H]1NC(=O)c1c[nH]nc1C1CCCCC1`, for which the cytotoxicity at 10 µM was -3.13%.
As for `Cc1cn2cc(-c3nc4c([nH]3)CCCNC4=O)nc2s1`, the cytotoxicity at 10 µM was determined as 5.48%.
The result for `CCc1cnc(NCCCN2CCC(O)CC2)nc1` reads 3.44%; that for `CC(C)C[C@H](NC(=O)c1cc(-c2cccn2C)n[nH]1)C(N)=O`, 3.7%; that for `CC(C)N(C)CC(=O)N(C)C(c1cccc(F)c1)c1ccccn1` (stereo not given), -6.14%.
For `Cc1noc(C)c1CN(C)CC(c1cccs1)N1CCOCC1` (stereo not given), the cytotoxicity at 10 µM was -4.98%.
The result for `c1cnnc(N2CCCC2CNCc2cscn2)c1` (stereo not given) reads -5.78%.
As for `O=C(Cc1ccc2c(c1)OCCO2)NC1CCCCC1`, the figure is -12.3%; as for `CCc1noc(C(C)N2CCN(CC)CC2)n1` (stereo not given), -6.01%; as for `Cc1nn(C)c(N(C)C)c1CNCc1ccc(Cn2cncn2)cc1`, -6.94%.
The result for `O=C(NCCc1cccs1)NCC(O)c1cccc(F)c1` (stereo not given) reads -4.07%; that for `CN(C)c1ncccc1CNS(=O)(=O)c1ccc(F)cc1F`, -3%; that for `CCc1ccsc1C(=O)N1CCN(CC(N)=O)CC1`, -1.1%.
Take `Cc1nc(CN(C)C2CCN(Cc3nnc(C4CC4)o3)C2)no1` (stereo not given): the cytotoxicity at 10 µM is -5%.
On to `CN(Cc1ccco1)C(=O)CN1CCOC(Cn2cccn2)C1` (stereo not given), for which the cytotoxicity at 10 µM was -9.91%.
In the case of `FC(F)CN1CCOC(Cn2cccn2)C1` (stereo not given), the cytotoxicity at 10 µM is -9.94%.
The result for `Cc1nn(C)c(C)c1C1CCCN1Cc1nc2ccccc2n1C` (stereo not given) reads -14.4%; that for `O=C(NCCC(=O)N1CCCc2ccccc21)c1c(F)cccc1F`, -14.5%.
Consider `CCCc1ccc(C(=O)N2CCn3c(nnc3C(C)C)C2)cc1`, for which the cytotoxicity at 10 µM was determined as 9.83%.
As for `CCc1nnsc1C(=O)N1CCCN(Cc2cnn(CC)c2)CC1`, the figure is -1.76%.
In the case of `O=C(c1c[nH]cn1)N1CCCn2c(CN3CCCCC3)nnc2C1`, the cytotoxicity at 10 µM is -3.03%.
For `CN1CCN(C(=O)CCc2ccccc2)Cc2cccnc21`, the cytotoxicity at 10 µM is -1.04%.
The result for `O=C1COC2(CCN(Cc3ccncc3)CC2)CN1` reads -1.81%; that for `O=C(Nc1cccnc1)[C@H]1COC[C@H]2CN(C3CCCC3)C[C@H]21`, -20.1%.
As for `Fc1ccc(CN2CCn3cc(Cn4cccn4)nc3C2)cc1`, the figure is 0.864%; as for `c1ccc(C[C@H]2CN(C3CCOCC3)CC[C@H]2OCC2CC2)cc1`, 0.994%.
Consider `CCCS(=O)(=O)N1Cc2nccn2CC(CN(C)C)C1` (stereo not given), for which the cytotoxicity at 10 µM is -106%.
The result for `Cc1nn(C)c(N(C)C)c1CNCC(O)COc1ccccc1` (stereo not given) reads -0.0582%; that for `Cc1nc(CN2C(=O)CC[C@@H]3[C@H]2CCN3C2CCOC2)cs1` (stereo not given in full), -141%.
Turning to `O=C(O)c1cc(C=Cc2ccc3ccccc3c2)ncn1`, the cytotoxicity at 10 µM is -13.6%.
In the case of `CCN(CCSc1ccccc1)C(=O)c1cn(C2CCC(N)CC2)nn1` (stereo not given), the cytotoxicity at 10 µM is -2.93%.
As for `CN1C(=O)[C@@H]2CC[C@H]1CN(C(=O)Nc1ccccc1C(F)(F)F)C2`, the figure is -2.53%.
